Laboratory results reported in ChEMBL document CHEMBL1123757, “Selective thromboxane synthetase inhibitors and antihypertensive agents. New derivatives of 4-hydrazino-5H-pyridazino[4,5-b]indole, 4-hydrazinopyridazino[4,5-a]indole, and related compounds” (J Med Chem, 1987).

Legend:
[1] = system: Rattus norvegicus; experiment: Antihypertensive activity in spontaneously hypertensive rats (SHR) measured by percentage fall in arterial pressure (AP) at 25 mg/kg administered intraperitoneally at 5 h; type: functional, Artery; details: route intraperitoneal
Procedure, shortened: (§1)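 Unanesthetized Okamoto-strain SHR, male and female, 8 weeks old, 300–350 g, systolic pressure ≥190 mmHg, heart rate 400–650 beats/min; five animals per dose. Given ip at 2.5 mL/kg, dissolved or suspended in normal saline or saline with 0.2% (carboxymethyl)cellulose and 1.0% Tween 80. Tail AP and CR recorded by mechanical transduction at set times; reported as percentage fall from control.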

[2] = system: Rattus norvegicus; experiment: Antihypertensive activity in spontaneously hypertensive rats (SHR) measured by percentage fall in cardiac rhythm (CR) at 25 mg/kg administered intraperitoneally at 24 h;No significance; type: functional, organism-based; parameters: dose 25 mg/kg; details: Heart; procedure, shortened: as §1
[3] = system: Rattus norvegicus; experiment: Antihypertensive activity in spontaneously hypertensive rats (SHR) measured by percentage fall in cardiac rhythm (CR) at 25 mg/kg administered intraperitoneally at 3 h;No significance; type: functional, organism-based; parameters: dose 25 mg/kg; details: Heart
Procedure, shortened: (§2)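 Conscious SHR (Okamoto strain), 8 weeks old, male and female, 300–350 g, systolic BP ≥190 mmHg, CR 400–650 beats/min. Given ip or po at 2.5 mL/kg in normal saline or saline with 0.2% (carboxymethyl)cellulose and 1.0% Tween 80. Tail AP and CR recorded by mechanical transduction at 1, 3, 5 and 24 h, five animals per dose. Effect expressed as % fall versus control.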

[4] = system: Rattus norvegicus; experiment: Antihypertensive activity in spontaneously hypertensive rats (SHR) measured by percentage fall in cardiac rhythm (CR) at 25 mg/kg administered intraperitoneally at 5 h;No significance; type: functional, organism-based; parameters: dose 25 mg/kg; details: Heart; procedure, shortened: as §2
[5] = system: Rattus norvegicus; experiment: Antihypertensive activity in spontaneously hypertensive rats (SHR) measured by percentage fall in arterial pressure (AP) at 25 mg/kg administered intraperitoneally at 24 h; type: functional, Artery; details: route intraperitoneal; procedure, shortened: as §1
[6] = system: Rattus norvegicus; experiment: Antihypertensive activity in spontaneously hypertensive rats (SHR) measured by percentage fall in arterial pressure (AP) at 25 mg/kg administered intraperitoneally at 3 h; type: functional, Artery; details: route intraperitoneal; procedure, shortened: as §1
[7] = system: Rattus norvegicus; experiment: Antihypertensive activity in spontaneously hypertensive rats (SHR) measured by percentage fall in cardiac rhythm (CR) at 25 mg/kg administered intraperitoneally at 1 h; type: functional, Heart; details: route intraperitoneal; procedure, shortened: as §1
[8] = system: Rattus norvegicus; experiment: Antihypertensive activity in spontaneously hypertensive rats (SHR) measured by percentage fall in cardiac rhythm (CR) at 25 mg/kg administered intraperitoneally at 24 h; type: functional, Heart; details: route intraperitoneal; procedure, shortened: as §1
[9] = system: Rattus norvegicus; experiment: Antihypertensive activity in spontaneously hypertensive rats (SHR) measured by percentage fall in cardiac rhythm (CR) at 25 mg/kg administered intraperitoneally at 3 h; type: functional, Heart; details: route intraperitoneal; procedure, shortened: as §1
[10] = system: Rattus norvegicus; experiment: Antihypertensive activity in spontaneously hypertensive rats (SHR) measured by percentage fall in cardiac rhythm (CR) at 25 mg/kg administered intraperitoneally at 5 h; type: functional, Heart; details: route intraperitoneal; procedure, shortened: as §2
[11] = system: Rattus norvegicus; experiment: Antihypertensive activity in spontaneously hypertensive rats (SHR) measured by percentage fall in arterial pressure (AP) at 25 mg/kg administered intraperitoneally at 1 h; type: functional, Artery; details: route intraperitoneal; procedure, shortened: as §1
[12] = species on record: Homo sapiens; experiment: In vitro inhibition of platelet aggregation induced by […] (PRP incubated for 5 minutes at 37 degree C) at 10e-5 M; No significance; type: functional
[13] = system: Rattus norvegicus; experiment: Antihypertensive activity in spontaneously hypertensive rats (SHR) measured by percentage fall in arterial pressure (AP) at 25 mg/kg administered intraperitoneally at 3 h;No significance; type: functional, organism-based; parameters: dose 25 mg/kg; details: Artery; procedure, shortened: as §1
[14] = system: Rattus norvegicus; experiment: Antihypertensive activity in spontaneously hypertensive rats (SHR) measured by percentage fall in arterial pressure (AP) at 25 mg/kg administered intraperitoneally at 5 h;No significance; type: functional, organism-based; parameters: dose 25 mg/kg; details: Artery; procedure, shortened: as §1
[15] = species on record: Homo sapiens; experiment: In vitro inhibition of platelet aggregation induced by AA (PRP incubated for 60 minutes at 37 degree C) at 10e-5 M; No significance; type: functional
Procedure, shortened: (§3)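 Human venous blood anticoagulated with 3.8% sodium citrate (1:9). PRP from centrifugation at 800 rpm for 10 min at room temperature. Count adjusted with PPP to […]. Compound in saline with 10% ethylene glycol is added to PRP and incubated at 37 °C before the agonist. Agonists: ADP 2×10^-5 M, AA 0.6 mM, PGH2 2.8 μM, adrenaline 0.6 μM. Born absorbance aggregometry; n = 5.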

[16] = system: Rattus norvegicus; experiment: Antihypertensive activity in spontaneously hypertensive rats (SHR) measured by percentage fall in cardiac rhythm (CR) at 25 mg/kg administered intraperitoneally at 1 h;No significance; type: functional, organism-based; parameters: dose 25 mg/kg; details: Heart; procedure, shortened: as §1
[17] = system: Rattus norvegicus; experiment: Antihypertensive activity in spontaneously hypertensive rats (SHR) measured by percentage fall in arterial pressure (AP) at 25 mg/kg administered intraperitoneally at 1 h;No significance; type: functional, organism-based; parameters: dose 25 mg/kg; details: Artery; procedure, shortened: as §1
[18] = system: Rattus norvegicus; experiment: Antihypertensive activity in spontaneously hypertensive rats (SHR) measured by percentage fall in arterial pressure (AP) at 25 mg/kg administered intraperitoneally at 24 h;No significance; type: functional, organism-based; parameters: dose 25 mg/kg; details: Artery; procedure, shortened: as §1
[19] = species on record: Homo sapiens; experiment: In vitro inhibition of platelet aggregation induced by ADP-II (PRP incubated for 5 minutes at 37 degree C) at 10e-5 M; No significance; type: functional; procedure, shortened: as §3
[20] = species on record: Homo sapiens; experiment: In vitro inhibition of platelet aggregation induced by ADP-II (PRP incubated for 60 minutes at 37 degree C) at 10e-5 M; type: functional; details: 1 h; procedure, shortened: as §3
[21] = system: Rattus norvegicus; experiment: Antihypertensive activity in spontaneously hypertensive rats (SHR) measured by percentage fall in arterial pressure (AP) at 25 mg/kg administered perorally at 3 h; type: functional, Artery; details: route oral
Procedure, shortened: (§4)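 Oral dosing at 2.5 mL/kg to unanesthetized male and female Okamoto-strain SHR (8 weeks old, 300–350 g, systolic pressure ≥190 mmHg, heart rate 400–650 beats/min), five per dose. Vehicle was normal saline or saline with 0.2% (carboxymethyl)cellulose and 1.0% Tween 80. AP measured on the tail by mechanical transduction at set times; expressed as percentage fall from control.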

[22] = system: Rattus norvegicus; experiment: Antihypertensive activity in spontaneously hypertensive rats (SHR) measured by percentage fall in arterial pressure (AP) at 25 mg/kg administered perorally at 5 h; type: functional, Artery; details: route oral; procedure, shortened: as §4
[23] = system: Rattus norvegicus; experiment: Antihypertensive activity in spontaneously hypertensive rats (SHR) measured by percentage fall in arterial pressure (AP) at 5 mg/kg administered intraperitoneally at 24 h; type: functional, Artery; details: route intraperitoneal; procedure, shortened: as §1
[24] = system: Rattus norvegicus; experiment: Antihypertensive activity in spontaneously hypertensive rats (SHR) measured by percentage fall in arterial pressure (AP) at 5 mg/kg administered intraperitoneally at 5 h; type: functional, Artery; details: route intraperitoneal; procedure, shortened: as §1
[25] = system: Rattus norvegicus; experiment: Antihypertensive activity in spontaneously hypertensive rats (SHR) measured by percentage fall in arterial pressure (AP) at 25 mg/kg administered perorally at 24 h; type: functional, Artery; details: route oral; procedure, shortened: as §4
[26] = system: Rattus norvegicus; experiment: Antihypertensive activity in spontaneously hypertensive rats (SHR) measured by percentage fall in cardiac rhythm (CR) at 1 mg/kg administered intraperitoneally at 24 h; type: functional, Heart; details: route intraperitoneal; procedure, shortened: as §1
[27] = system: Rattus norvegicus; experiment: Antihypertensive activity in spontaneously hypertensive rats (SHR) measured by percentage fall in cardiac rhythm (CR) at 1 mg/kg administered intraperitoneally at 3 h; type: functional, Heart; details: route intraperitoneal; procedure, shortened: as §1
[28] = system: Rattus norvegicus; experiment: Antihypertensive activity in spontaneously hypertensive rats (SHR) measured by percentage fall in cardiac rhythm (CR) at 1 mg/kg administered intraperitoneally at 5 h; type: functional, Heart; details: route intraperitoneal; procedure, shortened: as §1
[29] = system: Rattus norvegicus; experiment: Antihypertensive activity in spontaneously hypertensive rats (SHR) measured by percentage fall in cardiac rhythm (CR) at 25 mg/kg administered perorally at 3 h; type: functional, Heart; details: route oral; procedure, shortened: as §2
[30] = system: Rattus norvegicus; experiment: Antihypertensive activity in spontaneously hypertensive rats (SHR) measured by percentage fall in cardiac rhythm (CR) at 5 mg/kg administered intraperitoneally at 3 h; type: functional, Heart; details: route intraperitoneal; procedure, shortened: as §2
[31] = system: Rattus norvegicus; experiment: Antihypertensive activity in spontaneously hypertensive rats (SHR) measured by percentage fall in arterial pressure (AP) at 5 mg/kg administered intraperitoneally at 3 h; type: functional, Artery; details: route intraperitoneal; procedure, shortened: as §1
[32] = species on record: Homo sapiens; experiment: In vitro inhibition of platelet aggregation induced by ADP-II (PRP incubated for 5 minutes at 37 degree C) at 10e-5 M; type: functional; procedure, shortened: as §3

| SMILES | Decrease in AP [1] [%] | Decrease in CR [2] | Decrease in AP [5] [%] | Decrease in AP [6] [%] | Decrease in CR [9] [%] | Decrease in CR [10] [%] | Decrease in AP [11] [%] | also measured |
| --- | --- | --- | --- | --- | --- | --- | --- | --- |
| COc1ccc2[nH]c3c(cnn4nnnc34)c2c1 | 8 | No significant values | 6 | 12 |  |  |  | Decrease in CR [3]: No significant values; Decrease in CR [4]: No significant values |
| Cl.NNc1[nH]ncc2c3cc(OCc4ccccc4)ccc3nc1-2 | 28 |  | 9 | 33 | -13 | -15 | 18 | Decrease in CR [7]: -7%; Decrease in CR [8]: -16% |
| NNc1[nH]ncc2c3cc(OCc4ccccc4)ccc3nc1-2.O=S(=O)(O)O | 26 |  |  | 32 | 7 | 8 | 21 | Decrease in CR [7]: 9% |
| COc1ccc2c(c1)cc1c(NN)nncn12 [listing 1 of 2 here] |  | No significant values |  |  |  |  |  | inhibition [12]: No significant values; Decrease in AP [13]: No significant values; Decrease in AP [14]: No significant values; inhibition [15]: No significant values; Decrease in CR [16]: No significant values; Decrease in CR [3]: No significant values; Decrease in CR [4]: No significant values; Decrease in AP [17]: No significant values; Decrease in AP [18]: No significant values |
| CCOc1ccc2[nH]c3c(NN)nncc3c2c1 | 24 |  | 5 | 28 | -11 | -9 | 29 | Decrease in CR [7]: -20% |
| COc1ccc2c(c1)cc1c(NN)nncn12.Cl |  |  |  |  |  |  | 9 |  |
| COc1ccc2[nH]c3c(cnn4c(C)nnc34)c2c1 | 8 | No significant values |  | 10 | -5 | 7 |  | Decrease in AP [18]: No significant values |
| COc1ccc2[nH]c3c(cnn4cnnc34)c2c1 | 11 | No significant values |  |  | 10 |  |  | Decrease in AP [13]: No significant values; Decrease in CR [4]: No significant values; Decrease in AP [18]: No significant values |
| COc1ccc2c(c1)cc1c(S)nncn12 |  |  |  |  |  |  |  | inhibition [12]: No significant values; inhibition [15]: No significant values; inhibition [19]: No significant values; inhibition at 10 µM [20]: 100% |
| COc1ccc2[nH]c3c(N/N=C\c4ccccc4)nncc3c2c1 | 8 |  |  | 6 | -20 |  |  | Decrease in CR [8]: -13% |
| COc1ccc2[nH]c3c(NN)nncc3c2c1 | 30 |  | 5 | 32 | -8 | -10 | 17 | Decrease in CR [7]: -8% |
| CCOc1ccc2[nH]c3c(S)nncc3c2c1 |  | No significant values |  | 5 |  |  | 10 | Decrease in AP [14]: No significant values; Decrease in CR [16]: No significant values; Decrease in CR [3]: No significant values; Decrease in CR [4]: No significant values; Decrease in AP [18]: No significant values |
| NNc1[nH]ncc2c3cc(OCc4ccccc4)ccc3nc1-2 | 13 |  | 7 | 12 | 15 | 20 |  | Decrease in AP [21]: 6%; Decrease in AP [22]: 10%; Decrease in AP [23]: 7%; Decrease in AP [24]: 13%; Decrease in AP [25]: 5%; Decrease in CR [26]: 9%; Decrease in CR [27]: 8%; Decrease in CR [28]: 6%; Decrease in CR [29]: 21%; Decrease in CR [30]: 16%; Decrease in CR [8]: 7%; Decrease in AP [31]: 5% |
| COc1ccc2c(c1)cc1c(NN)nncn12 [listing 2 of 2 here] |  |  |  |  |  |  |  | inhibition at 10 µM [32]: 100%; inhibition at 10 µM [20]: 100% |
| COc1ccc2[nH]c3c(NN=C(C)C)nncc3c2c1 | 14 |  | 7 | 13 | -11 | -8 |  | Decrease in CR [8]: -10% |
| COc1ccc2c(c1)cc1c(O)nncn12 |  |  |  |  |  |  |  | inhibition [12]: No significant values; inhibition [15]: No significant values; inhibition [19]: No significant values; inhibition at 10 µM [20]: 100% |
